According to ChEMBL document CHEMBL2016575, “The chemical synthesis of metabolically stabilized 2-OMe-LPA analogues and preliminary studies of their inhibitory activity toward autotaxin” (Bioorg Med Chem Lett, 2012):

Columns and labels:
[1] = Metabolic stability of the compound assessed as reduction in dephosphorylation at […] after 24 hrs by phosphomolybdate blue assay in presence of bovine intestinal mucosal alkaline phosphatase; format: ADME; details: cattle, isolated protein
Method in brief: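 Substrate incubated with the phosphatase at 37 °C for 24 h. Dephosphorylation is followed by quantifying liberated inorganic phosphate with a modified phosphomolybdate blue assay.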

Autotaxin [2] = biological target: T1, Autotaxin (Homo sapiens, UniProt Q13822); experiment: Inhibition of human recombinant autotaxin expressed in insect Sf9 cells using FS-3 as substrate at 1 uM preincubated for 10 mins prior substrate addition measured up to 60 mins by FRET-based analysis
Autotaxin [3] = biological target: T1, Autotaxin; experiment: Inhibition of human recombinant autotaxin expressed in insect Sf9 cells using FS-3 as substrate preincubated for 10 mins prior substrate addition measured up to 60 mins by FRET-based analysis

Stability [1]	inhibition (Autotaxin [2]) [%]	IC50 (Autotaxin [3]) [µM]	SMILES
Unstable	–	–	CCCCCCCC/C=C\CCCCCCCC(=O)OC[C@@H](O)COP(=O)(O)O [LYSOPHOSPHATIDIC ACID]
–	74.5	0.361	CCCCCCCCCCCCCCCC(=O)OCC(COP(=O)(O)O)OC (stereo not given)
–	49.7	1.01	CCCCCCCCCCCCCCCCCC(=O)OCC(COP(=O)(O)O)OC (stereo not given)
Stable	81.3	0.22	CCCCCCCC/C=C\CCCCCCCC(=O)OCC(COP(=O)(O)O)OC (stereo not given)
–	57.7	0.704	CCCCCCCCCCCCCC(=O)OCC(COP(=O)(O)O)OC (stereo not given)
Stable	86.1	0.17	CCCCCCCCCCCCCCCCCC(=O)OC[C@@H](O)CC(Br)P(=O)(O)O (stereo not given in full)
–	45.5	1.2	CCCCCCCCCCCC(=O)OCC(COP(=O)(O)O)OC (stereo not given)

Further lines, the molecule ahead of its results:

SMILES	Stability [1]	inhibition (Autotaxin [2]) [%]	IC50 (Autotaxin [3]) [µM]
CCCCCCCC/C=C\CCCCCCCC(=O)OCC(COP(=O)(O)S)OC (stereo not given)	–	77.8	0.356
CCCCCCCCCCCC(=O)OCC(COP(=O)(O)S)OC (stereo not given)	–	36.7	2.41
CCCCCCCCCCCCCC(=O)OCC(COP(=O)(O)S)OC (stereo not given)	–	62.3	0.596
CCCCCCCCCCCCCCCC(=O)OCC(COP(=O)(O)S)OC (stereo not given)	–	64.7	0.512
CCCCCCCCCCCCCCCCCC(=O)OCC(COP(=O)(O)S)OC (stereo not given)	–	35.5	2.42
